Assay results reported in ChEMBL document CHEMBL1135831, “Expansion of structure-activity studies of piperidine analogues of 1-[2-(diphenylmethoxy)ethyl]-4-(3-phenylpropyl)piperazine (GBR 12935) compounds by altering substitutions in the N-benzyl moiety and behavioral pharmacology of selected molecules” (J Med Chem, 2002).
pIC50: −log10 of the molar value.

Target: Sodium-dependent dopamine transporter (Rattus norvegicus, UniProt P23977)
Assay: Inhibition of 3[H] WIN-35 428 binding to Dopamine transporter (DAT)
Settings: not given

Chain of Sodium-dependent dopamine transporter (P23977 whole entry): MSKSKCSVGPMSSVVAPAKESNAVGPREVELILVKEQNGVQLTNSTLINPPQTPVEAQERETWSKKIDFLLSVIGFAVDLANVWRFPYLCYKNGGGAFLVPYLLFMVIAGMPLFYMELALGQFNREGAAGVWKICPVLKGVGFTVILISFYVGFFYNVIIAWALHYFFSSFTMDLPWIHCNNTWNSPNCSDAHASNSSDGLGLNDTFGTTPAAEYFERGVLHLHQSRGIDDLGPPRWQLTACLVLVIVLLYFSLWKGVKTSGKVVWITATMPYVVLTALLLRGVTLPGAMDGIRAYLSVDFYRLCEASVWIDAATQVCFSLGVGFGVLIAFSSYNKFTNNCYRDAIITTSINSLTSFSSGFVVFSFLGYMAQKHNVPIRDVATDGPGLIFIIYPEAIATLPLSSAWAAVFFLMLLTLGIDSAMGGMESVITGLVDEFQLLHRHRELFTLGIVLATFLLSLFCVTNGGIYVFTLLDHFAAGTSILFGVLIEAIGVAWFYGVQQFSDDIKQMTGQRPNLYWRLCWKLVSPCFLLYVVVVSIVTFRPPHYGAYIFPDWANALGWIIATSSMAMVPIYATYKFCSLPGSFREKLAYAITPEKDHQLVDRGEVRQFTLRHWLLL

Compound	pIC50
Oc1ccc(CN2CCC(CCOC(c3ccccc3)c3ccccc3)CC2)cc1	6.62
COC(=O)c1ccc(CN2CCC(CCOC(c3ccccc3)c3ccccc3)CC2)cc1	8.08
C#Cc1ccc(CN2CCC(CCOC(c3ccccc3)c3ccccc3)CC2)cc1	8.39
C=Cc1ccc(CN2CCC(CCOC(c3ccccc3)c3ccccc3)CC2)cc1	8.53
C=C(C)c1ccc(CN2CCC(CCOC(c3ccccc3)c3ccccc3)CC2)cc1	7.94
CC#Cc1ccc(CN2CCC(CCOC(c3ccccc3)c3ccccc3)CC2)cc1	7.19

Target: Norepinephrine transporter (Rattus norvegicus, UniProt Q9WTR4)
Assay: Inhibition of [3H]- […] binding to Norepinephrine transporter
Settings: not given

Chain of Norepinephrine transporter (Q9WTR4 whole entry): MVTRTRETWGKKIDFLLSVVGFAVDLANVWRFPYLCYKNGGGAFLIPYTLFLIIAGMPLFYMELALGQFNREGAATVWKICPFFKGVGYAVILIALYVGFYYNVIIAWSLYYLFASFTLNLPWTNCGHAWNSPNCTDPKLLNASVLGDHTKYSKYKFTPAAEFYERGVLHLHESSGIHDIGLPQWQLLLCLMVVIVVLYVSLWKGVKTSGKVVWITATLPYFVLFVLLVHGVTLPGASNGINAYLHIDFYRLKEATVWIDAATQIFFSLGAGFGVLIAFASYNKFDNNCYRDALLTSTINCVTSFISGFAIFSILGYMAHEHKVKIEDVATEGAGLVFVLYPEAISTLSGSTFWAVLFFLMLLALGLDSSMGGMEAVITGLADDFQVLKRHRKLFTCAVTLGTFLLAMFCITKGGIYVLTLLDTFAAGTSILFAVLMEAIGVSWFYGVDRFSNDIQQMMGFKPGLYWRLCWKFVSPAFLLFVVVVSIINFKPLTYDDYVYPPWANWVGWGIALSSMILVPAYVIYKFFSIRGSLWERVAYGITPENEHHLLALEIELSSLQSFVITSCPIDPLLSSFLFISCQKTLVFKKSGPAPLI

Compound	pIC50
Oc1ccc(CN2CCC(CCOC(c3ccccc3)c3ccccc3)CC2)cc1	5.48
C#Cc1ccc(CN2CCC(CCOC(c3ccccc3)c3ccccc3)CC2)cc1	6.12
C=Cc1ccc(CN2CCC(CCOC(c3ccccc3)c3ccccc3)CC2)cc1	6.15
C=C(C)c1ccc(CN2CCC(CCOC(c3ccccc3)c3ccccc3)CC2)cc1	6.08
Oc1cccc(CN2CCC(CCOC(c3ccccc3)c3ccccc3)CC2)c1	6.17
CC#Cc1ccc(CN2CCC(CCOC(c3ccccc3)c3ccccc3)CC2)cc1	5.93
Ic1ccc(CN2CCC(CCOC(c3ccccc3)c3ccccc3)CC2)cc1	5.94
COc1cccc(CN2CCC(CCOC(c3ccccc3)c3ccccc3)CC2)c1	6.33

Species: Rattus norvegicus
Assay: Concentration causing 50% Inhibition of [3H]- DA (Dopamine) uptake in rat striatal synaptosomes
Assay type: functional
Settings: Brain

Compound	pIC50
COC(=O)c1ccc(CN2CCC(CCOC(c3ccccc3)c3ccccc3)CC2)cc1	8.71
C#Cc1ccc(CN2CCC(CCOC(c3ccccc3)c3ccccc3)CC2)cc1	8.32
C=Cc1ccc(CN2CCC(CCOC(c3ccccc3)c3ccccc3)CC2)cc1	8.97
C=C(C)c1ccc(CN2CCC(CCOC(c3ccccc3)c3ccccc3)CC2)cc1	8.51
Ic1ccc(CN2CCC(CCOC(c3ccccc3)c3ccccc3)CC2)cc1	8.70

Species: Rattus norvegicus
Assay: Inhibition of [3H]- DA (Dopamine) uptake in rat striatal synaptosomes
Assay type: functional
Settings: Brain

Compound	pIC50
Oc1cccc(CN2CCC(CCOC(c3ccccc3)c3ccccc3)CC2)c1	7.98
COc1cccc(CN2CCC(CCOC(c3ccccc3)c3ccccc3)CC2)c1	8.18

Target: Sodium-dependent serotonin transporter (Rattus norvegicus, UniProt P31652)
Assay: Inhibition of [3H]- citalopram binding to Serotonin transporter
Settings: not given

Chain of Sodium-dependent serotonin transporter (P31652 whole entry): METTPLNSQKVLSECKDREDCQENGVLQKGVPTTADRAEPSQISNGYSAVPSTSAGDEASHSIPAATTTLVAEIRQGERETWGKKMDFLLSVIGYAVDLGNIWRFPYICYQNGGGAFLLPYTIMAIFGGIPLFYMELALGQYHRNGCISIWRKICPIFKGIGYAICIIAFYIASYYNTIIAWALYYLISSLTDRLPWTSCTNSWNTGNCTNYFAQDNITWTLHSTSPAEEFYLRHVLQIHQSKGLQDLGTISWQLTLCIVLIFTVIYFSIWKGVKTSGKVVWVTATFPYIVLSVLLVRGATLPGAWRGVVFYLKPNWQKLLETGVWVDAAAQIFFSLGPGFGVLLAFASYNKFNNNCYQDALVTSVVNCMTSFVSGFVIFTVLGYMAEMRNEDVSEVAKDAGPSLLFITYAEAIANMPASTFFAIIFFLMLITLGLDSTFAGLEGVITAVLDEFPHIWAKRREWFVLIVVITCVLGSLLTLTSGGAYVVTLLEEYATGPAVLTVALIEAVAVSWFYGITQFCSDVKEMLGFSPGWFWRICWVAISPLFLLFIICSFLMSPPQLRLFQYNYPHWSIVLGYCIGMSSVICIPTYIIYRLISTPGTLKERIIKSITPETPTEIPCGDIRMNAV

Compound	pIC50
Oc1ccc(CN2CCC(CCOC(c3ccccc3)c3ccccc3)CC2)cc1	5.36
COC(=O)c1ccc(CN2CCC(CCOC(c3ccccc3)c3ccccc3)CC2)cc1	6.03
C#Cc1ccc(CN2CCC(CCOC(c3ccccc3)c3ccccc3)CC2)cc1	5.98
C=Cc1ccc(CN2CCC(CCOC(c3ccccc3)c3ccccc3)CC2)cc1	5.83
C=C(C)c1ccc(CN2CCC(CCOC(c3ccccc3)c3ccccc3)CC2)cc1	5.99
CC#Cc1ccc(CN2CCC(CCOC(c3ccccc3)c3ccccc3)CC2)cc1	5.62
COc1cccc(CN2CCC(CCOC(c3ccccc3)c3ccccc3)CC2)c1	5.97

Target: Monoamine transporters; Norepininephrine & dopamine (Rattus norvegicus) (UniProt P23977+Q9WTR4)
Assay: Selectivity ratio against dopamine and norepinephrine transporter binding
Assay type: protein assay
Settings: not given
Outline: (§1)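 Ratio of radioligand binding values: SERT ([³H]citalopram) or NET ([³H]nisoxetine) over DAT ([³H]WIN 35,428). Binding 0–4 °C, 2 h (DAT, SERT) or 3 h (NET), final Na⁺ 30 mM (DAT, SERT) or 225 mM (NET); each value from three independent experiments in triplicate.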

Compound	Ratio
Oc1ccc(CN2CCC(CCOC(c3ccccc3)c3ccccc3)CC2)cc1	14
C#Cc1ccc(CN2CCC(CCOC(c3ccccc3)c3ccccc3)CC2)cc1	180
C=Cc1ccc(CN2CCC(CCOC(c3ccccc3)c3ccccc3)CC2)cc1	240
C=C(C)c1ccc(CN2CCC(CCOC(c3ccccc3)c3ccccc3)CC2)cc1	72
Oc1cccc(CN2CCC(CCOC(c3ccccc3)c3ccccc3)CC2)c1	47
CC#Cc1ccc(CN2CCC(CCOC(c3ccccc3)c3ccccc3)CC2)cc1	18
Ic1ccc(CN2CCC(CCOC(c3ccccc3)c3ccccc3)CC2)cc1	1200
COc1cccc(CN2CCC(CCOC(c3ccccc3)c3ccccc3)CC2)c1	24

Target: Monoamine transporters; serotonin & dopamine (Rattus norvegicus) (UniProt P31652+P23977)
Assay: Relative binding to serotonin and dopamine transporters
Assay type: protein assay
Settings: not given
Outline: as §1

Chain of Monoamine transporters; serotonin & dopamine (Rattus norvegicus) (P23977 whole entry, looked up): as the sequence (P23977 whole entry) above
Chain of Monoamine transporters; serotonin & dopamine (Rattus norvegicus) (P31652 whole entry, looked up): as the sequence (P31652 whole entry) above

Compound	Ratio
Oc1ccc(CN2CCC(CCOC(c3ccccc3)c3ccccc3)CC2)cc1	18
COC(=O)c1ccc(CN2CCC(CCOC(c3ccccc3)c3ccccc3)CC2)cc1	110
C#Cc1ccc(CN2CCC(CCOC(c3ccccc3)c3ccccc3)CC2)cc1	250
C=Cc1ccc(CN2CCC(CCOC(c3ccccc3)c3ccccc3)CC2)cc1	500
C=C(C)c1ccc(CN2CCC(CCOC(c3ccccc3)c3ccccc3)CC2)cc1	88
Oc1cccc(CN2CCC(CCOC(c3ccccc3)c3ccccc3)CC2)c1	69
CC#Cc1ccc(CN2CCC(CCOC(c3ccccc3)c3ccccc3)CC2)cc1	37
Ic1ccc(CN2CCC(CCOC(c3ccccc3)c3ccccc3)CC2)cc1	3040
COc1cccc(CN2CCC(CCOC(c3ccccc3)c3ccccc3)CC2)c1	55

Tested on: not listed separately
Assay: Selectivity ratio 3[H]DA uptake /DAT binding
Settings: not given

Compound	Ratio
COC(=O)c1ccc(CN2CCC(CCOC(c3ccccc3)c3ccccc3)CC2)cc1	0.23
C#Cc1ccc(CN2CCC(CCOC(c3ccccc3)c3ccccc3)CC2)cc1	1.2
C=Cc1ccc(CN2CCC(CCOC(c3ccccc3)c3ccccc3)CC2)cc1	0.36
C=C(C)c1ccc(CN2CCC(CCOC(c3ccccc3)c3ccccc3)CC2)cc1	0.26
Oc1cccc(CN2CCC(CCOC(c3ccccc3)c3ccccc3)CC2)c1	0.72
Ic1ccc(CN2CCC(CCOC(c3ccccc3)c3ccccc3)CC2)cc1	2.1
COc1cccc(CN2CCC(CCOC(c3ccccc3)c3ccccc3)CC2)c1	0.34
